In general, IC50 refers to the point on the concentration scale where inhibition reaches its midpoint. Lower therefore signals greater potency. One may read the logP as the decadic logarithm of the partition coefficient of the neutral form, usually between octanol and water. Low readings indicate lower lipophilicity, high ones higher lipophilicity.

One series concerns the target Integrin alpha-V/beta-3 (Homo sapiens, UniProt P05106+P06756). Nature of the series: Inhibitory activity against vitronectin receptor (alpha V beta 3). It counts as protein-complex assay. The method, boiled down: (§1)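 Solid-phase competition binding. αvβ3 was recombinant, from baculovirus, purified on LM609 antibody column, paired with biotinylated human vitronectin. αIIbβ3 was paired with biotinylated human fibrinogen. Integrins coated at 1 µg/mL, blocked, then compounds serially diluted and co-incubated with ligand (1 µg/mL), 37 °C, 3 h. Read-out was alkaline-phosphatase anti-biotin.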

A short description of series [1]: Partition coefficient (logP). The class given is physicochemical. As to conditions: octanol/water.
The target in series [2] is Integrin alpha-IIb/beta-3 (Homo sapiens, UniProt P05106+P08514). Briefly: Inhibitory activity against alpha IIb beta 3 integrin. It counts as protein-complex assay. In outline:
as §1

Series [3] concerns the target Integrin alpha-V/beta-3 and alpha-IIb/beta 3 (Homo sapiens) (UniProt P05106+P06756+P08514). Briefly: Selectivity designates the quotient of affinities to integrins alpha v beta-3 and alpha IIb beta3. It counts as protein assay. The method, boiled down: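 Quotient of IC50 values from the immobilized-integrin competition assays: αvβ3 against biotinylated vitronectin and αIIbβ3 against biotinylated fibrinogen. Ligand at 1 µg/mL, 37 °C, 3 h, anti-biotin alkaline-phosphatase detection. IC50 came from sigmoid fits of triplicates.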

Structures are written as SMILES. Where a SMILES comes first, the peptide text is derived from it. [ ]: non-standard residue; d: D form. NMeF = CN[C@@H](Cc1ccccc1)C(=O)O; azaGly = NNC(=O)O

Sequence of Integrin alpha-V/beta-3 (P05106 27-788 limits assumed): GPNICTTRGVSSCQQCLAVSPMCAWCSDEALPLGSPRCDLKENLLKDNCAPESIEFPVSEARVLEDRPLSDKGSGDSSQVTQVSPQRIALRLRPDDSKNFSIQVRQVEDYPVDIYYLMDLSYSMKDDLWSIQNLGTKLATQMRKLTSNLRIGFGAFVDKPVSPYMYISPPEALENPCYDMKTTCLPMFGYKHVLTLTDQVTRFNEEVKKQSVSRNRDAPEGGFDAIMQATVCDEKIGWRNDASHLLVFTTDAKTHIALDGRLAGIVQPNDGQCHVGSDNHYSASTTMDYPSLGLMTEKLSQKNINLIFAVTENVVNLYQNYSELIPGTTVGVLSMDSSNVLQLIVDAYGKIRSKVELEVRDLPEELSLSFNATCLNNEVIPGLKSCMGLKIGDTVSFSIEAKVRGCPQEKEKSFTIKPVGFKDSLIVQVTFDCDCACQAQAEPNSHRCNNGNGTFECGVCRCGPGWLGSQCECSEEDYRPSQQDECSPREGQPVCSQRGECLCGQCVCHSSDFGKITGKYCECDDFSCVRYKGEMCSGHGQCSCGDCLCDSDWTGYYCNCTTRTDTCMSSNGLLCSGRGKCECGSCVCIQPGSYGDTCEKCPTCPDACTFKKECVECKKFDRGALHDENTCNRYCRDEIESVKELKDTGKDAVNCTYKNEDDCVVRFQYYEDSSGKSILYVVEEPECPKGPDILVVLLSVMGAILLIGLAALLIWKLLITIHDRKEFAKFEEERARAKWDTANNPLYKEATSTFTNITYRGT
Sequence of Integrin alpha-V/beta-3 (P06756 31-889 limits assumed): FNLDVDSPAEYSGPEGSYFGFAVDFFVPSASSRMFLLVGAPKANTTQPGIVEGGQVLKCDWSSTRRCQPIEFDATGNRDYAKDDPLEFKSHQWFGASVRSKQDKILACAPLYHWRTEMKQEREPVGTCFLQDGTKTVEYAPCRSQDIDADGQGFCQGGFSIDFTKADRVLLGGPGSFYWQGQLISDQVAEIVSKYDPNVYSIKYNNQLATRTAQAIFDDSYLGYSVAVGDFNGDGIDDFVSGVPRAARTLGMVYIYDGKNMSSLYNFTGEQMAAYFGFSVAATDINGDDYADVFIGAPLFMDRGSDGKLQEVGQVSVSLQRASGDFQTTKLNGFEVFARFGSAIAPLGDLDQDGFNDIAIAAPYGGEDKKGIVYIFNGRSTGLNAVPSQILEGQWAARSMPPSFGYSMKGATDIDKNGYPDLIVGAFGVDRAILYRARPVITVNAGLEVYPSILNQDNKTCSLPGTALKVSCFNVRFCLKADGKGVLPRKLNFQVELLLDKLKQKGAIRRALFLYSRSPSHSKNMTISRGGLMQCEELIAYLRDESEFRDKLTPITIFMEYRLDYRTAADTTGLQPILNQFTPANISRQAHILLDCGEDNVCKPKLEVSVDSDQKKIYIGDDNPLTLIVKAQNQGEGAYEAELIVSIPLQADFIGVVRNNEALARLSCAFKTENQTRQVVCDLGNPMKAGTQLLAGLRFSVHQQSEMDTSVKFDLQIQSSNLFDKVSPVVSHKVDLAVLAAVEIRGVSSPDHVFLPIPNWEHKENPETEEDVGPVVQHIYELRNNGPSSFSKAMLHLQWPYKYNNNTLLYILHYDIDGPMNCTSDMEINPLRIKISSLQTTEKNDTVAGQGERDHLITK
Sequence of Integrin alpha-V/beta-3 (P06756 891-1048 limits assumed): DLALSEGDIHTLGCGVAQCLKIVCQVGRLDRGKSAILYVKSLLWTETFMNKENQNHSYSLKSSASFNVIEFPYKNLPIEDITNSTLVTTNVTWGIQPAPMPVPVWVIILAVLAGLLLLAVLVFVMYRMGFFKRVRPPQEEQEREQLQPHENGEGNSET
Sequence of Integrin alpha-IIb/beta-3 (P05106 27-788 limits assumed): as the sequence (P05106 27-788 limits assumed) above
Sequence of Integrin alpha-IIb/beta-3 (P08514 32-887 limits assumed): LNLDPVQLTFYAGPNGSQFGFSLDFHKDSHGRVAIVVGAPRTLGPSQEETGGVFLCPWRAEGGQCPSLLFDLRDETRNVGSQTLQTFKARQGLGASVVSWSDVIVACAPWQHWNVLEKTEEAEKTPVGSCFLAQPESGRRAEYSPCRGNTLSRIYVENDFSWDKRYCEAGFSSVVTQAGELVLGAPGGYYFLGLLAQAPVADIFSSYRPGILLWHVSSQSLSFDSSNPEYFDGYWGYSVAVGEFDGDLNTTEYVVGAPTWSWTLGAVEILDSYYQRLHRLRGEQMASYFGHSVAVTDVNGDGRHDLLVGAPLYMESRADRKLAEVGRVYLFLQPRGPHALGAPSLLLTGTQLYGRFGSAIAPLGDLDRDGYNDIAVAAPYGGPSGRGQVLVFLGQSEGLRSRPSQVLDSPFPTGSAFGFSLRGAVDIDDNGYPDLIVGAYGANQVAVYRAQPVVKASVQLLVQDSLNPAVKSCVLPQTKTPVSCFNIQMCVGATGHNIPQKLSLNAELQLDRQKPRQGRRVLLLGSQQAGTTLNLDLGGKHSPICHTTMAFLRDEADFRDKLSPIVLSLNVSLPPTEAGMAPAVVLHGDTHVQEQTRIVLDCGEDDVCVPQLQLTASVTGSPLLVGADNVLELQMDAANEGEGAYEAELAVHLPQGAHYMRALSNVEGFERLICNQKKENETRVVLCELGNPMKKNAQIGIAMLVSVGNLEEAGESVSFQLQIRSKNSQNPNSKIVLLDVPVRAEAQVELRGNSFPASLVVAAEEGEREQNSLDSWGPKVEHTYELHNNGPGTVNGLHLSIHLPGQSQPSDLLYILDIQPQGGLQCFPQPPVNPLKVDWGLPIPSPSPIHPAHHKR
Sequence of Integrin alpha-IIb/beta-3 (P08514 891-1039 limits assumed): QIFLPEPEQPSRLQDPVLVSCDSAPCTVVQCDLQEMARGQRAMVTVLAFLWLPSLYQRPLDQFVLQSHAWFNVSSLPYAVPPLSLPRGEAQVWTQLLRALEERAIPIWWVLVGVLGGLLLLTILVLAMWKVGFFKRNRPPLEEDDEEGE

In turn, `Cc1ccnc(NCCCCC(=O)NNC(=O)NCCC(=O)O)c1` showed a concentration for half-maximal inhibition (IC50) at Integrin alpha-V/beta-3 of 1.4 µM. In series [1], this compound came in with a logP of -0.07.
Take `Cc1ccnc(NCCCCC(=O)NNC(=O)NC(CC(=O)O)c2ccccc2)c1` (stereo unspecified): the values for the IC50 (against Integrin alpha-V/beta-3; in series [2]) were 0.037 µM and greater than 10 µM, respectively. In addition, the logP in series [1] was 1.64.
Consider `Cc1ccnc(NCCCCC(=O)NNC(=O)NC(CC(=O)O)c2ccc(OC(F)(F)F)cc2)c1` (stereo unspecified), for which it took 0.13 µM to reach half-maximal inhibition on Integrin alpha-V/beta-3 (IC50). Besides, in series [1], the logP turned out to be 3.17.
The compound `O=C(O)CC(CC(=O)NNC(=O)c1cccc(Nc2ccccn2)c1)c1cc(Cl)cc(Cl)c1` (stereo unspecified) yielded an IC50 against Integrin alpha-V/beta-3 of 0.21 µM. The logP in series [1] amounted to 3.54.
On Integrin alpha-V/beta-3, `Cc1ccnc(NCCCCC(=O)NNC(=O)NC(CC(=O)O)c2cccc3ccccc23)c1` (stereo unspecified) showed an IC50 of 0.14 µM. The compound also had a logP in series [1] of 2.64.
As for `Cc1ccnc(NCCCCC(=O)NNC(=O)CC(CC(=O)O)c2ccccc2)c1` (stereo unspecified), the IC50 was 0.007 µM on Integrin alpha-V/beta-3 and greater than 10 µM in series [2]. Besides, the logP in series [1] turned out to be 2.07.
For `N=C(N)Nc1cccc(C(=O)NNC(=O)CC(CC(=O)O)c2cc(Cl)cc(Cl)c2)c1` (stereo unspecified) the same measures were 0.002 µM, 1 µM and 2.24.
For the compound `N=C(N)Nc1cccc(C(=O)NNC(=O)CC(CC(=O)O)c2ccccc2)c1` (stereo unspecified), the results for the IC50 (on Integrin alpha-V/beta-3; in series [2]) were 0.015 µM and greater than 10 µM, respectively. In series [1], this compound had a logP of 1.13.
For `COc1ccc(C(CC(=O)O)CC(=O)NNC(=O)c2cccc(NC(=N)N)c2)cc1` (stereo unspecified), in that order: 0.001 µM, greater than 1 µM and 1.
On to `NC(N)=Nc1cccc(C(=O)NNC(=O)NC(CC(=O)O)c2cccc3ccccc23)c1` (stereo unspecified), for which the IC50 on Integrin alpha-V/beta-3 is 0.027 µM; in series [2] it was greater than 10 µM. This compound also had a logP in series [1] of 1.7.
For `NC(N)=Nc1cccc(C(=O)NNC(=O)NC(CC(=O)O)c2ccc(F)cc2)c1` (stereo unspecified) the same measures were 0.006 µM, 1 µM and 0.86.
In series [3], `N=C(N)Nc1cccc(C(=O)NNC(=O)NC(CC(=O)O)C(N)=O)c1` (stereo unspecified) yielded a Selectivity greater than 70.
Take `NCCCC[C@H](NC(=O)[C@@H]1CCCN1C(=O)[C@H](CO)NC(=O)[C@H](CC(=O)O)NC(=O)CNC(=O)[C@H](CCCN=C(N)N)NC(=O)CN)C(=O)O`: the IC50 at Integrin alpha-V/beta-3 is 1 µM; in series [2], greater than 10 µM. This compound came in with a Selectivity in series [3] of 8.
As for `Cc1ccnc(NCCCCC(=O)NNC(=O)CC(CC(=O)O)c2cc(Cl)cc(Cl)c2)c1` (stereo unspecified), the IC50 was 0.009 µM against Integrin alpha-V/beta-3 and greater than 10 µM in series [2]. Further, the logP in series [1] turned out to be 3.19.
For `Cc1ccnc(NCCCCC(=O)NNC(=O)CC(CC(=O)O)c2ccc(Br)cc2)c1` (stereo unspecified) the same measures were 0.006 µM, 9 µM and 2.9.
For `N=C(N)NCCCCC(=O)NNC(=O)NC(CC(=O)O)c1ccccc1` (stereo unspecified), the IC50 is 0.04 µM against Integrin alpha-V/beta-3 and 1 µM in series [2]. This compound returned a logP in series [1] of -0.26.
In the case of `Cc1ccnc(NCCCCC(=O)NNC(=O)NC(CC(=O)O)c2ccc(F)cc2)c1` (stereo unspecified), the values for the IC50 (against Integrin alpha-V/beta-3; in series [2]) were 0.048 µM and greater than 10 µM, respectively. In series [1], the logP was 1.8.
Consider `CC(=N)Nc1cccc(C(=O)NNC(=O)CC(CC(=O)O)c2ccc(Cl)cc2)c1` (stereo unspecified), for which the IC50 on Integrin alpha-V/beta-3 amounted to 0.16 µM; in series [2] it was 8 µM. In series [1], this compound displayed a logP of 2.
On to `CC(C)[C@@H]1NC(=O)[C@H](CCCN=C(N)N)NC(=O)NNC(=O)[C@H](CC(=O)O)NC(=O)[C@H](Cc2ccccc2)N(C)C1=O` (cyclo(D[azaGly]RV[NMeF])), for which the Selectivity in series [3] is 270.
As for `COc1ccc(C(CC(=O)O)NC(=O)NNC(=O)c2cccc(N=C(N)N)c2)cc1` (stereo unspecified), the IC50 at Integrin alpha-V/beta-3 is 0.0009 µM; in series [2], greater than 1 µM. The compound further returned a logP in series [1] of 0.58.
Take `CC(=N)Nc1cccc(C(=O)NNC(=O)CC(CC(=O)O)c2cc(Cl)cc(Cl)c2)c1` (stereo unspecified): at Integrin alpha-V/beta-3, the IC50 was determined as 0.006 µM. Further, the logP in series [1] was 2.55.
For `COc1ccc(C(CC(=O)O)CC(=O)NNC(=O)c2cccc(N=C(C)N)c2)cc1` (stereo unspecified), the IC50 was 0.037 µM at Integrin alpha-V/beta-3 and greater than 1 µM in series [2]. The compound further gave a logP in series [1] of 1.31.
For `N=C(N)Nc1cccc(C(=O)NNC(=O)NC(CC(=O)O)c2ccc(Cl)cc2)c1` (stereo unspecified), in that order: 0.0001 µM, 5.5 µM and 1.26.
For `COc1ccc(C(CC(=O)O)CC(=O)NNC(=O)CCCCNc2cc(C)ccn2)cc1` (stereo unspecified), the concentration for half-maximal inhibition (IC50) at Integrin alpha-V/beta-3 was 0.022 µM; in series [2], greater than 10 µM. This compound also showed a logP in series [1] of 1.94.
`Cc1ccnc(NCCCCC(=O)NNC(=O)CC(CC(=O)O)c2ccc(Cl)cc2)c1` (stereo unspecified) had an IC50 on Integrin alpha-V/beta-3 of 0.015 µM. The logP in series [1] was 2.63.
Turning to `CC(=N)Nc1cccc(C(=O)NNC(=O)CC(CC(=O)O)c2ccccc2)c1` (stereo unspecified), the IC50 against Integrin alpha-V/beta-3 is 0.023 µM; in series [2], greater than 10 µM. Also, the logP in series [1] came to 1.44.
For `CC(N)=Nc1cccc(C(=O)NNC(=O)CC(CC(=O)O)c2ccc(Br)cc2)c1` (stereo unspecified), in that order: 0.04 µM, greater than 1 µM and 2.27.
For `N=C(N)Nc1cccc(C(=O)NNC(=O)NC(CC(=O)O)c2ccccc2)c1` (stereo unspecified), the IC50 against Integrin alpha-V/beta-3 turned out to be 0.0008 µM; in series [2], 8.5 µM. In addition, the logP in series [1] stood at 0.7.
For `N=C(N)Nc1cccc(C(=O)NNC(=O)CC(CC(=O)O)c2ccc(F)cc2)c1` (stereo unspecified), in that order: 0.004 µM, greater than 1 µM and 1.28.
For `Cc1ccnc(NCCCCC(=O)NNC(=O)NC(CC(=O)O)c2ccc(Br)cc2)c1` (stereo unspecified), on Integrin alpha-V/beta-3, the IC50 amounted to 0.007 µM. Further, the logP in series [1] worked out at 2.47.
In turn, `CC(C)[C@@H]1NC(=O)[C@H](CCCN=C(N)N)NC(=O)CNC(=O)[C@H](CC(=O)O)NC(=O)[C@H](Cc2ccccc2)NC1=O` (cyclo(DGRVF)) came in with a Selectivity in series [3] of 415.
Take `CC(=N)Nc1cccc(C(=O)NNC(=O)CC(CC(=O)O)c2ccc(-c3ccccc3)cc2)c1` (stereo unspecified): the IC50 on Integrin alpha-V/beta-3 was 0.026 µM; in series [2], greater than 1 µM. Besides, the logP in series [1] stood at 3.11.
For `CC(=N)Nc1cccc(C(=O)NNC(=O)CC(CC(=O)O)c2ccc(F)cc2)c1` (stereo unspecified), in that order: 0.16 µM, greater than 1 µM and 1.6.
For `NC(=O)C(CC(=O)O)NC(=O)NNC(=O)c1cccc(N=C(N)N)c1` (stereo unspecified) the same measures were 0.15 µM, greater than 10 µM and -2.42.
Take `Cc1ccnc(NCCCCC(=O)NNC(=O)NC(CC(=O)O)c2ccc(Cl)cc2)c1` (stereo unspecified): the IC50 against Integrin alpha-V/beta-3 came to 0.0003 µM; in series [2] it was 7 µM. Besides, the logP in series [1] is 2.2.
For `N=C(N)Nc1cccc(C(=O)NNC(=O)NC(CC(=O)O)c2ccc(Br)cc2)c1` (stereo unspecified), in that order: 0.001 µM, greater than 1 µM and 1.53.
For `N=C(N)Nc1cccc(C(=O)NNC(=O)CC(CC(=O)O)c2ccc(Br)cc2)c1` (stereo unspecified), in that order: 0.002 µM, greater than 1 µM and 1.95.
As for `Cc1ccnc(NCCCCC(=O)NNC(=O)NC(CC(=O)O)c2cc(Cl)cc(Cl)c2)c1` (stereo unspecified), the IC50 against Integrin alpha-V/beta-3 was 0.08 µM; in series [2], greater than 10 µM. The same compound had a log partition coefficient (logP) in series [1] of 2.76.
Compound `Cc1ccnc(NCCCCC(=O)NNC(=O)CC(CC(=O)O)c2ccc(F)cc2)c1` (stereo unspecified) had an IC50 against Integrin alpha-V/beta-3 of 0.035 µM. Moreover, the logP in series [1] was 2.23.
As to `CC(C)[C@@H]1NC(=O)[C@H](CCCN=C(N)N)NC(=O)CNC(=O)[C@H](CC(=O)O)NC(=O)[C@H](Cc2ccccc2)N(C)C1=O` (cyclo(DGRV[NMeF])), the Selectivity in series [3] was 1460.
With `Cc1ccnc(NCCCCC(=O)NNC(=O)CC(CC(=O)O)c2ccc(-c3ccccc3)cc2)c1` (stereo unspecified), the IC50 against Integrin alpha-V/beta-3 is 0.003 µM. In series [3], this compound yielded a Selectivity of 1000.
As for `N=C(N)Nc1cccc(C(=O)NNC(=O)CC(CC(=O)O)c2ccc(Cl)cc2)c1` (stereo unspecified), the IC50 against Integrin alpha-V/beta-3 is 0.002 µM; in series [2], greater than 1 µM. The logP in series [1] came to 1.68.
In the case of `COc1ccc(C(CC(=O)O)NC(=O)NNC(=O)CCCCNc2cc(C)ccn2)cc1` (stereo unspecified), the figures for the IC50 (against Integrin alpha-V/beta-3; in series [2]) were 0.042 µM and greater than 10 µM, respectively. For the same compound, the logP in series [1] was determined as 1.52.
In the case of `N=C(N)Nc1cccc(C(=O)NNC(=O)CC(CC(=O)O)c2ccc(-c3ccccc3)cc2)c1` (stereo unspecified), the IC50 turned out to be 0.0007 µM against Integrin alpha-V/beta-3 and 1 µM in series [2]. The same compound registered a logP in series [1] of 2.8.
For `NC(N)=Nc1cccc(C(=O)NNC(=O)NC(CC(=O)O)c2cc(Cl)cc(Cl)c2)c1` (stereo unspecified), the IC50 at Integrin alpha-V/beta-3 is 0.001 µM; in series [2], greater than 1 µM. Moreover, the logP in series [1] is 1.82.
On to `N=C(N)Nc1cccc(C(=O)NNC(=O)NC(CC(=O)O)c2ccc(OC(F)(F)F)cc2)c1` (stereo unspecified), for which the IC50 at Integrin alpha-V/beta-3 is 0.003 µM; in series [2] it was greater than 1 µM. In series [1], this compound yielded a logP of 2.23.

Values taken from ChEMBL document CHEMBL1134450, “Solid-phase synthesis of a nonpeptide RGD mimetic library: new selective alphavbeta3 integrin antagonists” (J Med Chem, 2001).
